Experimental data of several laboratories.
Lines come from different studies, so protocols differ.
Read-out: cell growth or viability

| Compound | cell line | method | concentration | time | endpoint | result |
| --- | --- | --- | --- | --- | --- | --- |
| N.N.[Cl][Pt][Cl] | Ramos | ATP luminescence | 10 µM | 72 h | inhibition | 100% |
| Nc1c(C(=O)NCc2ccc(F)cc2)sc2nc(-c3ccccc3)ccc12 | HepG2 | – | – | 72 h | IC50 | > 100 µM |
| Cc1cccc(F)c1NC(=N)CC(O)c1cc2c(F)cc(F)cc2c2cc(C(F)(F)F)ccc12 (stereo not drawn) | HepG2 | neutral red | – | 24 h | IC50 | 22.8 µM |
| COc1ccc(-c2cc(C(F)(F)F)c3c(N)c(C(=O)NC4CC4)sc3n2)cc1 | HepG2 | – | – | 72 h | IC50 | > 100 µM |
| O=C1[O][Pt]2([NH][C@@H]3CCCC[C@H]3[NH]2)[O]C1=O | THLE3 | imaging | – | 72 h | IC50 | 32.2 µM |
| N=C(CC(O)c1cc2c(F)cc(F)cc2c2cc(C(F)(F)F)ccc12)Nc1cc(F)c(F)c(F)c1 (stereo not drawn) | HepG2 | neutral red | – | 24 h | IC50 | 18.3 µM |
| CN(C)C(=O)c1sc2nc(-c3ccccc3)ccc2c1N | HepG2 | – | – | 72 h | IC50 | > 100 µM |
| O=C(Nc1ccc(Cl)cc1)Nc1cccc(-c2cn(Cc3ccc(Br)cc3)nn2)c1 | Huh-7 | CCK-8 | 50 µM | 48 h | viability | 60.5% |
| N=C(CC(O)c1cc2c(F)cc(F)cc2c2cc(C(F)(F)F)ccc12)Nc1ccc(N2CCC(F)(F)CC2)cc1 (stereo not drawn) | HepG2 | neutral red | – | 24 h | IC50 | 53.8 µM |
